A selection: hits, their analogues and other compounds. The true share with any hit is near 1.5%.
APJ agonist – agonists of human APJ apelin receptor; P35414; CHO-K1 APJ PathHunter beta-arrestin, luminescence; 0% DMSO wells, 100% apelin; activation, % at 20 µM; 330,000 compounds, 0.11% hits; AID 2520;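 active = activation more than six SD over the plate average, tested at 20 µM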
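Test system: CHO-K1 APJ beta-arrestin complementation cell line | Compound: Single test compound dose, 20 µM final, 1% DMSO | Incubation: Compound 90 min 25 °C, reagent 1 h | Measured by: beta-gal luminescence | Read-out basis: APJ–arrestin association signal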
APJ antag – APJ receptor antagonism | AID 2521 | CHO-K1 APJ beta-arrestin complementation, luminescence | inhibition, % at 20 µM | 330,000 compounds, 0.32% hits;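 active = inhibition above about 40% at 20 µM, limit read from the data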;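 also: cells challenged with 10 nM apelin-13 agonist together with compound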
CXCR6 inh – blocks human CXCR6 beta-arrestin recruitment | 360,000 compounds, 0.36% hits | inhibition, % at 20 µM | CHO-K1 PathHunter CXCR6 beta-arrestin, luminescence; in the data active = inhibition above about 34%, passing the limit was not always enough;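 also: antagonist mode with CXCL16 agonist at 10 nM final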
CCR6 antagonist – antagonists of human CCR6 receptor. AID 493098. CHO-K1 CCR6 PathHunter beta-arrestin, luminescence, CCL20-stimulated. 340,000 compounds, 0.49% hits. inhibition, % at 20 µM;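 active = compounds whose inhibition of the agonist-driven luminescence signal at 20 µM reaches about 50%, limit read from the data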;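 also: cells stimulated with CCL20 at 14 nM final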
Target sequence (P51684 whole entry, looked up): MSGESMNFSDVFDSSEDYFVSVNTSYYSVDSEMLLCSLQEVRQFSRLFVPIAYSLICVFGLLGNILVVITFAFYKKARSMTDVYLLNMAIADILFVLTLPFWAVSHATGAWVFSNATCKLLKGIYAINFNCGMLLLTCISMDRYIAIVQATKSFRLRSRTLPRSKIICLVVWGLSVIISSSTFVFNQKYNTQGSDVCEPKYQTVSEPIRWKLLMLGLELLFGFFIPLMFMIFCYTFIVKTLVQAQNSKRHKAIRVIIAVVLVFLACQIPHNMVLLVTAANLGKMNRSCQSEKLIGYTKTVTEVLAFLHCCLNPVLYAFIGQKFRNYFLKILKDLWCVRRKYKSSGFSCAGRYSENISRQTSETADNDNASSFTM
EBI2 block – blocks human EBI2 receptor beta-arrestin signaling; inhibition, % at 5 µM; EBI2 beta-arrestin recruitment, luminescence, 7a,25-OHC stimulated; P32249; 360,000 compounds, 0.81% hits; in the data active = inhibition above about 38%;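 also: enzyme fragment complementation signal reports receptor beta-arrestin coupling in cells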
EBI2 antag conf – EBI2 (human) antagonism, single concentration confirmation | inhibition, % at 5 µM | shares compounds with EBI2 block | 2,400 compounds, 29% hits | EBI2 beta-arrestin luminescence, 7a,25-OHC antagonism;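 active = inhibition of at least 50%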
EBI2 ag – counter-screen for EBI2 antagonists: EBI2 agonist activity | shares compounds with EBI2 block | EBI2-expressing cells, agonist mode, luminescence, 60 min; 0% vehicle, 100% 7α,25-dihydroxycholesterol control | activation, % at 5 µM | 2,400 tested, under 10 active | AID 652000;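 active = activation of at least 50%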
bGal cs – counter-screen for EBI2 antagonists: E. coli beta-galactosidase inhibition. shares compounds with EBI2 block. purified beta-galactosidase, luminescent Galacton Star, 15 min. inhibition, % at 5 µM. 2,400 compounds, 1% hits;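 active = replicate-average signal at least 3 plate SD below neutral wells, shown as high inhibition, flagging enzyme-inhibiting false positives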;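 also: higher means stronger loss of beta-gal luminescence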
A number is an active result; i = inactive; nt = no result given.

SMILES | APJ agonist | APJ antag | CXCR6 inh | CCR6 antagonist | EBI2 block | EBI2 antag conf | EBI2 ag | bGal cs
CC(=O)c1ccc(NC(=O)C(C)n2nc(-c3ccccc3)c3cc(Cl)ccc32)cc1 (stereo not drawn) | i | i | i | i | 44 | i | i | i
Cc1cc(Cl)c2oc(C(=O)N3CCN(C(=O)c4ccco4)CC3)c(C)c2c1 | i | i | i | i | 44 | i | i | i
Cn1c(-c2c(N)n(CCCc3ccccc3)c3nc4ccccc4nc23)nc2ccccc21 | nt | nt | i | i | i | nt | nt | nt
O=C(NCCc1c[nH]c2ccccc12)C(=O)NCC(c1ccco1)N1CCN(c2ccccc2)CC1 (stereo not drawn) | i | i | i | i | 36 | i | i | i
COc1ccccc1N(CC(=O)NCCSc1ccccc1)S(=O)(=O)c1ccccc1 | i | i | i | i | 49.8 | i | i | i
Cn1[nH]c(C(F)(F)F)cc1=O | i | i | i | i | i | nt | nt | nt
Cc1ccc(C)c(N2CCN(C(=O)C3CCCN(S(=O)(=O)c4c(C)[nH]c(=O)[nH]c4=O)C3)CC2)c1 (stereo not drawn) | i | i | i | i | i | nt | nt | nt
Cc1ccc(NC(=O)c2ccc(S(=O)(=O)N3CCC(C)CC3)cc2)cc1 | i | i | i | i | 53 | i | i | i
CCCCSc1nc2ccc(Nc3nc(N4CCOCC4)nc(N4CCOCC4)n3)cc2s1 | i | i | i | i | 46 | i | i | i
COc1cc2[nH]c(=O)n(CCCC(=O)NC3CCCCC3)c(=O)c2cc1OC | i | i | i | i | i | nt | nt | nt
COc1ccc(-n2cc(-c3ccccc3)[nH]c2=S)cc1 | i | i | i | i | 74 | i | i | i
CCC1Sc2ccc(S(=O)(=O)CCC(=O)Nc3ccccc3Br)cc2NC1=O (stereo not drawn) | i | i | i | i | i | nt | nt | nt
O=C(CCc1nc(-c2ccc(Cl)cc2)no1)NCc1ccccc1CN1CCOCC1 | i | i | i | i | i | nt | nt | nt
O=C(Nc1nc(-c2cccs2)cs1)c1ccc(S(=O)(=O)N2CCCCC2)cc1 | i | i | i | i | 42 | i | i | i
COc1ccc(C2CC(=O)C(C=NCCO)=C(O)C2)cc1OC (stereo not drawn) | i | i | i | i | i | nt | nt | nt
O=C(/C=C/c1cccs1)N1CCN(Cc2ccc3c(c2)OCO3)CC1 | i | i | i | i | 64 | i | i | i
Cc1ccc(S(=O)(=O)NCCC(=O)NNC(=O)COc2ccc(Br)cc2)cc1C | i | i | i | i | 63 | i | i | i
COc1ccc(Br)cc1CN(C)CC(O)COc1ccc(Br)cc1 (stereo not drawn) | i | i | i | i | 90.7 | 58.8 | i | i
CN(C)c1ccc(NC(=O)CN2CCN(S(=O)(=O)c3cc(Cl)ccc3Cl)CC2)cc1 | i | i | i | i | 64 | i | i | i
CCCCn1nnnc1C(c1ccccc1)N1CCN(C/C=C/c2ccccc2)CC1 (stereo not drawn) | nt | nt | i | nt | 46.2 | i | i | i
COC(=O)c1ccc(OC)c(CSc2nnc(COc3ccc(OC)cc3)o2)c1 | i | i | i | i | 49 | i | i | i
CC(NC(=O)C(NS(=O)(=O)c1cccs1)C(C)C)c1ccc(S(N)(=O)=O)cc1 (stereo not drawn) | i | i | i | i | i | nt | nt | nt
O=C(CCc1ccccc1)Nc1ccc2ccccc2n1 | i | i | i | i | 72 | i | i | i
COc1ccc([C@H]2CC(=O)C=C(c3ccc(OC)c(OC)c3)C2)cc1 | i | i | i | i | 46 | i | i | i
CCCN(CCC)C(=O)CC(c1ccccc1)C1CCOC(C)(C)C1 (stereo not drawn) | i | i | i | i | i | nt | nt | nt
SMILES | APJ agonist | APJ antag | CXCR6 inh | CCR6 antagonist | EBI2 block | EBI2 antag conf | EBI2 ag | bGal cs
Cc1c(NC=C(C#N)C#N)c(=O)n(-c2ccccc2)n1C | i | i | i | i | i | nt | nt | nt
COc1ccc(N(CC(=O)NCCSCc2cccc(Cl)c2)S(C)(=O)=O)cc1Cl | i | i | i | i | i | nt | nt | nt
COc1ccc([C@H]2CC(=O)C=C(c3ccc4ccccc4c3)C2)cc1OC | i | i | i | i | 62 | 51 | i | i
NS(=O)(=O)c1ccc(N/N=C/c2cn(-c3ccccc3)nc2-c2cccs2)cc1 | i | i | i | i | 41 | i | i | i
NS(=O)(=O)c1ccc(N/N=C/c2cn(-c3ccccc3)nc2-c2cccs2)c([N+](=O)[O-])c1 | i | i | i | i | i | nt | nt | nt
COc1ccccc1/C=C1\SC(=S)N(C(C(=O)O)c2ccccc2)C1=O (stereo not drawn) | i | i | i | i | i | nt | nt | nt
O=C(Nc1cccc(-c2csc(Nc3cccc(C(F)(F)F)c3)n2)c1)c1cc([N+](=O)[O-])cc(C(F)(F)F)c1 | i | i | i | i | 47 | i | i | i
COc1cccc(C(=O)NCCS(=O)(=O)NCc2cccnc2)c1 | i | i | i | i | i | nt | nt | nt
CC(C)CC(N)c1csc(NC(=O)Nc2ccccc2Cc2ccccc2)n1 (stereo not drawn) | nt | nt | i | nt | i | nt | nt | nt
CN1CCS/C1=C\C=C1/SC(=S)N(CC(=O)O)C1=O | nt | nt | i | i | i | nt | nt | nt
O=C(O)c1cccc2c1C(=O)c1ccccc1-2 | i | i | i | i | i | nt | nt | nt
COc1ccc(CCNC(=O)/C(C#N)=C/c2cccc(OCc3ccccc3)c2)cc1OC | i | i | i | i | 53 | i | i | i
COc1ccc2nc(C)cc(SCC(=O)N/N=C/c3ccc(O)c(O)c3)c2c1 | i | i | i | i | i | nt | nt | nt
CCOc1ccc(NC(=O)c2cc3ccccc3cc2O)cc1 | i | i | i | i | i | nt | nt | nt
Cc1ccccc1NC(=O)c1nc(S(C)(=O)=O)ncc1Cl | i | i | i | i | i | nt | nt | nt
COc1ccc(OCCNC(=O)c2cccc(Oc3ccc(C(F)(F)F)cc3[N+](=O)[O-])c2)cc1 | i | i | i | i | 43 | i | i | i
COC(=O)[C@]12CCCCC=C1N(Cc1ccc3c(c1)OCO3)C(=O)[C@H](CC(=O)NCc1cccc3ccccc13)C2 | nt | nt | nt | nt | i | nt | nt | nt
COc1ccc(C2=NN(C(=O)CSc3cn(C)c4ccccc34)C(c3ccc(OC)cc3)C2)cc1 (stereo not drawn) | i | i | i | i | 84 | 65 | i | i
CC1(C(=O)N2Cc3ccccc3C2)CCN1C(=O)C1(c2ccccc2)CC1 (stereo not drawn) | nt | nt | i | nt | i | nt | nt | nt
COc1ccc(NC(=O)c2ccc(C(=O)c3cc(OC)ccc3OC)cc2)cc1 | i | i | i | i | 48 | i | i | i
COc1cc2c(cc1NC(=S)NC(=O)/C=C/c1ccco1)oc1ccccc12 | i | i | i | i | 55 | 51 | i | i
COc1ccc2oc(C(=O)N3CCN(C(c4ccccc4)c4ccccc4)CC3)c(C)c2c1 | i | i | i | i | 92 | 68 | i | i
Fc1ccc(-c2nc3c4ccccc4ccn3c2Cc2ccccc2)cc1 | nt | nt | i | nt | i | nt | nt | nt
COc1ccc([C@H]2CC(=O)C=C(c3cc(F)ccc3OC)C2)cc1 | i | i | i | i | i | nt | nt | nt
